≈ marks a conversion by molar mass, not a printed value.
Key:
[1] = Solubility of the compound in FaSSIF solution at 100 uM after overnight incubation by UPLC/DAD analysis; type: physicochemical
[2] = Intrinsic clearance in human hepatocytes after 120 mins by LC-MS/MS analysis; type: ADME, cell-based, Hepatocyte; conditions: read-out: CLH
[3] = Apparent permeability in MDCK cells; type: ADME, cell-based, Canis lupus familiaris; conditions: dog
[4] = Intrinsic clearance in rat hepatocytes after 120 mins by LC-MS/MS analysis; type: ADME, cell-based, Hepatocyte; conditions: read-out: CLH
[5] = Clearance in rat at 0.5 mg/kg, iv or 1 mg/kg, po; type: ADME, organism-based; conditions: in vivo
How it was run: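 Rat dosed iv at 0.5 mpk or po at 1 mpk, each as a solution in PEG400/H2O (60:40 (v/v)).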

[6] = target: Stimulator of interferon genes protein (Homo sapiens, UniProt Q86WV6); experiment: Displacement of [3H]cGAMP from full length human HAQ STING expressed in Trichopulsia ni membranes preincubated for 30 mins followed by [3H]cGAMP addition and measured after 60 mins by scintillation counting method; type: cell membranes
Stimulator of interferon genes protein, sequence (Q86WV6 whole entry, looked up): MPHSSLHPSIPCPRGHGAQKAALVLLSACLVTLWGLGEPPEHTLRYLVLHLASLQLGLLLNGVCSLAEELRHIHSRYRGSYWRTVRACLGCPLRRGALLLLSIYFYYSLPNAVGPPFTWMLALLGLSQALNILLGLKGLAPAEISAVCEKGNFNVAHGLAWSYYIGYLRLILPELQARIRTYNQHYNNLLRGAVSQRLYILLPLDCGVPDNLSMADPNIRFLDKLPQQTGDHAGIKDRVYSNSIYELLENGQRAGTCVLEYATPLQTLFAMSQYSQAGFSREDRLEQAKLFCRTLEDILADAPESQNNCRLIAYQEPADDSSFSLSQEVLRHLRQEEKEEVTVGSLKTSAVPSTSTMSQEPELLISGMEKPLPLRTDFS

SMILES: CC(C)(C)c1ccc(N2C(=O)c3ccccc3[C@H](C(=O)O)[C@H]2c2ccc3c(c2)OCCO3)cc1Cl
- solubility at 100 µM [1]: 151 µM (≈ 74.3 µg/mL)
- CLint scaled [2]: 28 mL/min/kg
- Papp [3]: 9 ×10⁻⁶ cm/s
- CLint scaled [4]: 158 mL/min/kg
- clearance [5]: 38 mL/min/kg

SMILES: CC(C)(C)c1ccc(N2C(=O)c3cc(F)ccc3[C@H](CC(=O)O)[C@H]2c2ccc3c(c2)OCCO3)cc1Cl
- solubility at 100 µM [1]: 187 µM (≈ 98 µg/mL)
- CLint scaled [2]: 31 mL/min/kg
- Papp [3]: 18 ×10⁻⁶ cm/s
- CLint scaled [4]: 240 mL/min/kg
- clearance [5]: 45 mL/min/kg

SMILES: O=C(O)[C@H]1c2ccccc2C(=O)N(c2ccc3c(c2)CCC3)[C@@H]1c1ccc(Oc2ccccc2)cc1 (racemic)
- IC50 [6]: > 20 µM

SMILES: O=C(O)[C@H]1c2ccccc2C(=O)N(c2ccc3c(c2)CCC3)[C@@H]1c1ccc2c(c1)OC(F)(F)O2 (racemic)
- IC50 [6]: > 20 µM

SMILES: N#Cc1ccc([C@@H]2[C@@H](C(=O)O)c3ccccc3C(=O)N2c2ccc3c(c2)CCC3)cc1 (racemic)
- IC50 [6]: > 20 µM

SMILES: CC(C)c1ccc(N2C(=O)c3ccccc3[C@H](C(=O)O)[C@H]2c2ccc3ccccc3c2)cc1 (racemic)
- IC50 [6]: > 20 µM

SMILES: CN(C)c1ccc([C@@H]2[C@@H](C(=O)O)c3ccccc3C(=O)N2c2ccc3c(c2)CCC3)cc1 (racemic)
- IC50 [6]: > 20 µM
